In publication PMC4086711 (European journal of pain (London, England), 2011):
Counter-ions that a name gives are not always drawn.

Tests used:
[1] = system: MOR; assay: Ca2+ mobilization; format: cell-based; conditions: agonist; HEK-293 with chimeric G-protein delta6-Gqi4-myr
Method in brief: (§1)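 HEK-293 cells stably expressing the receptor, grown in DMEM with 10% FCS at 37 °C in 7% CO2, were transiently transfected with Δ6-Gqi4-myr (100 ng per 60,000 cells). After one day, cells were loaded with Ca2+ dye for 60 min and stimulated with increasing ligand concentrations to give dose–response curves and EC50. Each experiment was run at least three times in triplicate; values are means ± SEM.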

[2] = system: KOR; assay: Ca2+ mobilization; format: cell-based; conditions: agonist; HEK-293 with chimeric G-protein delta6-Gqi4-myr
Method in brief: as §1

With `COC(=O)N1CCN(C(=O)Cc2ccc(Cl)c(Cl)c2)C(CN2CCCC2)C1` (centres unmarked) [GR89, 696, 4-[(3,4-Dichlorophenyl)acetyl]-3-(1-pyrrolidinylmethyl)-1-piperazine-carboxylic acid methyl ester fumarate] the “pEC50 (M) / MOR” value [1] was 7.2 ± 0.2 pEC50 (M) and the “pEC50 (M) / KOR” value [2] was 10.1 ± 0.2 pEC50 (M).
